# Data published in ChEMBL document CHEMBL5724801, “EUbOPEN Chemogenomics Library - Multiplex” (2024).
# “And” between values parts separate entries of the source, which are not always exact repeats. Identical values can stand only once.
# Test system: U2OS
# Assay: Multiplex assay against U2OS
# Type: toxicity, cell-based
# Details: human
# Method in brief: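 Four dyes were applied at seeding to live cells: Hoechst33342, BioTracker Green Microtubule Cytoskeleton Dye, MitoTracker Red and Annexin V Alexa Fluor 680. Imaging after compound addition used a CQ1 microscope at 37°C and 5% CO2. CellPathfinder machine-learning gating then sorted cells into Hoechst high-intensity objects or normal cells, normal cells into healthy, pyknosed or fragmented nuclei, and pyknosed cells into mitotic or apoptotic, with tubulin, mitochondrial-mass and membrane-permeability phenotypes given as per cents of healthy-nucleus cells.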
# [1] = 12 h, 1 µM, compound concentration 1 uM
# [2] = 12 h, 10 µM, compound concentration 10 uM
# [3] = 24 h, 1 µM, compound concentration 1 uM
# [4] = 24 h, 10 µM, compound concentration 10 uM
# [5] = 48 h, 1 µM, compound concentration 1 uM
# [6] = 48 h, 10 µM, compound concentration 10 uM
smiles,measurement,setting,value
Cc1onc(-c2ccccc2Cl)c1C(=O)N(C)c1ccc(Cl)cc1,Population Apoptotic (%),[1],82% and 78%
same,Population Fragmented Nuclei (%),[1],26% and 10%
same,Population Healthy Nuclei (%),[1],67% and 79%
same,Population Hoechst High Intensity Objects (%),[1],0% and 1%
same,Population Membrane Permeable-Phenotype (%),[1],3% and 4%
same,Population Mitochondria Different-Phenotype (%),[1],2% and 1%
same,Population Mitotic Cells (%),[1],17% and 21%
same,Population Normal (%),[1],99% and 98%
same,Population Pyknosed Nuclei (%),[1],6% and 10%
same,Population Tubulin-Different-Phenotype (%),[1],1% and 3%
same,Total Cell Count,[1],277 and 136
same,Population Apoptotic (%),[2],79% and 77%
same,Population Fragmented Nuclei (%),[2],28% and 24%
same,Population Healthy Nuclei (%),[2],58% and 56%
same,Population Hoechst High Intensity Objects (%),[2],4% and 0%
same,Population Membrane Permeable-Phenotype (%),[2],12% and 7%
same,Population Mitochondria Different-Phenotype (%),[2],5% and 6%
same,Population Mitotic Cells (%),[2],20% and 22%
same,Population Normal (%),[2],95% and 99%
same,Population Pyknosed Nuclei (%),[2],12% and 19%
same,Population Tubulin-Different-Phenotype (%),[2],5% and 4%
same,Total Cell Count,[2],244 and 113
same,Population Apoptotic (%),[3],100% and 83%
same,Population Fragmented Nuclei (%),[3],23% and 11%
same,Population Healthy Nuclei (%),[3],70% and 81%
same,Population Hoechst High Intensity Objects (%),[3],0% and 1%
same,Population Membrane Permeable-Phenotype (%),[3],2% and 4%
same,Population Mitochondria Different-Phenotype (%),[3],2% and 5%
same,Population Mitotic Cells (%),[3],0% and 16%
same,Population Normal (%),[3],99% and 98%
same,Population Pyknosed Nuclei (%),[3],5% and 7%
same,Population Tubulin-Different-Phenotype (%),[3],0% and 2%
same,Total Cell Count,[3],328 and 168
same,Population Apoptotic (%),[4],72% and 64%
same,Population Fragmented Nuclei (%),[4],26% and 20%
same,Population Healthy Nuclei (%),[4],62% and 66%
same,Population Hoechst High Intensity Objects (%),[4],3%
same,Population Membrane Permeable-Phenotype (%),[4],11% and 8%
same,Population Mitochondria Different-Phenotype (%),[4],6% and 7%
same,Population Mitotic Cells (%),[4],27% and 35%
same,Population Normal (%),[4],96%
same,Population Pyknosed Nuclei (%),[4],11% and 13%
same,Population Tubulin-Different-Phenotype (%),[4],4% and 7%
same,Total Cell Count,[4],299 and 129
same,Population Apoptotic (%),[5],87% and 89%
same,Population Fragmented Nuclei (%),[5],16% and 12%
same,Population Healthy Nuclei (%),[5],75%
same,Population Hoechst High Intensity Objects (%),[5],2% and 1%
same,Population Membrane Permeable-Phenotype (%),[5],4% and 1%
same,Population Mitochondria Different-Phenotype (%),[5],3% and 2%
same,Population Mitotic Cells (%),[5],12% and 10%
same,Population Normal (%),[5],97% and 98%
same,Population Pyknosed Nuclei (%),[5],7% and 11%
same,Population Tubulin-Different-Phenotype (%),[5],2% and 1%
same,Total Cell Count,[5],450 and 252
same,Population Apoptotic (%),[6],69% and 90%
same,Population Fragmented Nuclei (%),[6],22% and 23%
same,Population Healthy Nuclei (%),[6],67% and 65%
same,Population Hoechst High Intensity Objects (%),[6],3% and 2%
same,Population Membrane Permeable-Phenotype (%),[6],10% and 9%
same,Population Mitochondria Different-Phenotype (%),[6],5%
same,Population Mitotic Cells (%),[6],30% and 10%
same,Population Normal (%),[6],96% and 97%
same,Population Pyknosed Nuclei (%),[6],9% and 11%
same,Population Tubulin-Different-Phenotype (%),[6],4% and 3%
same,Total Cell Count,[6],413 and 182
CCCC(CCC)C(=O)O [VALPROIC ACID],Population Apoptotic (%),[1],72% and 66%
same,Population Fragmented Nuclei (%),[1],28% and 14%
same,Population Healthy Nuclei (%),[1],63% and 77%
same,Population Hoechst High Intensity Objects (%),[1],6% and 2%
same,Population Membrane Permeable-Phenotype (%),[1],9% and 8%
same,Population Mitochondria Different-Phenotype (%),[1],7% and 3%
same,Population Mitotic Cells (%),[1],27% and 33%
same,Population Normal (%),[1],93% and 97%
same,Population Pyknosed Nuclei (%),[1],8%
same,Population Tubulin-Different-Phenotype (%),[1],8% and 6%
same,Population Apoptotic (%),[2],77% and 85%
same,Population Fragmented Nuclei (%),[2],30% and 21%
same,Population Healthy Nuclei (%),[2],66% and 70%
same,Population Hoechst High Intensity Objects (%),[2],4% and 0%
same,Population Membrane Permeable-Phenotype (%),[2],6% and 4%
same,Population Mitochondria Different-Phenotype (%),[2],3% and 4%
same,Population Mitotic Cells (%),[2],22% and 14%
same,Population Normal (%),[2],95% and 100%
same,Population Pyknosed Nuclei (%),[2],3% and 7%
same,Population Tubulin-Different-Phenotype (%),[2],4%
same,Population Apoptotic (%),[3],84% and 100%
same,Population Fragmented Nuclei (%),[3],24% and 17%
same,Population Healthy Nuclei (%),[3],66% and 74%
same,Population Hoechst High Intensity Objects (%),[3],6% and 3%
same,Population Membrane Permeable-Phenotype (%),[3],9%
same,Population Mitochondria Different-Phenotype (%),[3],6% and 2%
same,Population Mitotic Cells (%),[3],16% and 0%
same,Population Normal (%),[3],93% and 96%
same,Population Pyknosed Nuclei (%),[3],8%
same,Population Tubulin-Different-Phenotype (%),[3],9% and 7%
same,Population Apoptotic (%),[4],83% and 100%
same,Population Fragmented Nuclei (%),[4],25% and 17%
same,Population Healthy Nuclei (%),[4],71% and 78%
same,Population Hoechst High Intensity Objects (%),[4],2% and 0%
same,Population Membrane Permeable-Phenotype (%),[4],4% and 8%
same,Population Mitochondria Different-Phenotype (%),[4],3% and 4%
same,Population Mitotic Cells (%),[4],16% and 0%
same,Population Normal (%),[4],97% and 100%
same,Population Pyknosed Nuclei (%),[4],3% and 4%
same,Population Tubulin-Different-Phenotype (%),[4],3% and 5%
same,Population Apoptotic (%),[5],76% and 91%
same,Population Fragmented Nuclei (%),[5],20% and 16%
same,Population Healthy Nuclei (%),[5],69% and 72%
same,Population Hoechst High Intensity Objects (%),[5],3%
same,Population Membrane Permeable-Phenotype (%),[5],7% and 8%
same,Population Mitochondria Different-Phenotype (%),[5],5%
same,Population Mitotic Cells (%),[5],23% and 8%
same,Population Normal (%),[5],96%
same,Population Pyknosed Nuclei (%),[5],9% and 11%
same,Population Tubulin-Different-Phenotype (%),[5],5% and 6%
same,Population Apoptotic (%),[6],91% and 93%
same,Population Fragmented Nuclei (%),[6],20%
same,Population Healthy Nuclei (%),[6],71%
same,Population Hoechst High Intensity Objects (%),[6],2% and 1%
same,Population Membrane Permeable-Phenotype (%),[6],3% and 9%
same,Population Mitochondria Different-Phenotype (%),[6],2%
same,Population Mitotic Cells (%),[6],8% and 6%
same,Population Normal (%),[6],97% and 98%
same,Population Pyknosed Nuclei (%),[6],7%
same,Population Tubulin-Different-Phenotype (%),[6],1% and 4%
